An excerpt weighted towards active compounds, which were near 3.9% of everything screened.
CHRM1 antagonist: human M1 muscarinic receptor antagonists, primary screen, CHO-K1 cells, Fluo-8 calcium fluorescence, 1536-well | Muscarinic acetylcholine receptor M1 (Homo sapiens), P11229 | CHO-K1 hM1, ACh EC80 antagonist | inhibition, % at 3 µM | 360,000 tested, 1.3% active | AID 588852, 2011;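 active = percent inhibition above its own plate's cutoff, namely the mean of that plate's compound wells plus 3 SD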;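 note: peak over basal fluorescence ratio during 140 s after agonist addition; 0% = ACh EC80 plus DMSO and 100% = DMSO alone without agonist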
M1 PAM: human M1 muscarinic receptor positive allosteric modulators, primary screen, CHO-K1 cells, Fluo-8 calcium fluorescence, 1536-well | AID 588819, 2011 | activation, % at 3 µM | 360,000 tested, 0.088% active | CHO-K1 hM1, ACh EC20; 0% = ACh EC20, 100% = maximal ACh; in the data active = activation above about 19%, passing the limit was not always enough
m5-HT2A agonist: mouse Htr2a agonists via beta-arrestin recruitment, primary screen, cell-based, luminescence; CHO-K1 mHTR2A beta-arrestin complementation; percent of 30 µM serotonin response; AID 624169, 2012; activation, % at 7.6 µM; 360,000 tested, 0.66% active;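 active = activation above a run cutoff, the mean activation of all tested compounds plus 3 SD, cut at about 14% in these data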;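 note: 0% = plate median of compound wells and 100% = 30 µM serotonin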
TAAR1 antagonist: human TAAR1 antagonists, primary screen, Fluo-8 calcium fluorescence, CHO RD-HGA16 cells; antagonist; inhibition, % at 3 µM; 360,000 tested, 1.5% active; AID 624466, 2012;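 active = inhibition above a per-plate cutoff, the mean inhibition of test compounds on that plate plus 3 SD, cut at about 49% in these data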;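 note: 0% = DMSO plus EC80 beta-PEA response and 100% = DMSO alone without agonist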
Target sequence (Q96RJ0 whole entry, looked up): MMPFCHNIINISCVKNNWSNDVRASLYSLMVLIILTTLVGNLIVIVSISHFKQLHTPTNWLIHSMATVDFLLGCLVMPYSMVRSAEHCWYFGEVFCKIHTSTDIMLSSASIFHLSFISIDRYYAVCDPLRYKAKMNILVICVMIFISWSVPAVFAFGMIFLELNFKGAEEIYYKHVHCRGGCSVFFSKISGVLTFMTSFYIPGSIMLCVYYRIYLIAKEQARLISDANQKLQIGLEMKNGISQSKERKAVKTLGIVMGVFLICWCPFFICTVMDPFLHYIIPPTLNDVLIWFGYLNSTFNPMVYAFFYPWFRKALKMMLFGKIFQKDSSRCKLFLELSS
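Material: CHO RD-HGA16 cells bearing hTAAR1; compound dosing: one-point dosing, 3 µM nominal final; schedule: dye loading 75 min at 37 °C, then 30 min room temperature; measured by: calcium fluorescence with Fluo-8; control set: vehicle and agonist controls; replication: n of 1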
TAAR1 ag: human TAAR1 agonists, primary screen, Fluo-8 calcium fluorescence, CHO RD-HGA16 cells; Trace amine-associated receptor 1 (Homo sapiens), Q96RJ0; vehicle wells 0%, saturating PEA agonist 100%; activation, % at 3 µM; 360,000 tested, 0.99% active;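 active = activation above the mean activation of all test compounds in the run plus 3 SD, cut at about 38% in these data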
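Repeats: no replicates (n 1) | Material: CHO-derived RD-HGA16 cells with stable Gα16 and human TAAR1 | Technique: Kinetic Fluo-8 calcium fluorescence | Schedule: 17-24 h seeding, 75 min 37 °C dye, 30 min RT | Evaluation: % activation from peak over basal fluorescence ratio, DMSO-to-PEA scaled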
M1 ag: human M1 muscarinic receptor agonists, primary screen, Fluo-8 calcium fluorescence, CHO-K1 cells, HTS; Muscarinic acetylcholine receptor M1 (Homo sapiens), P11229; 360,000 tested, 0.33% active; activation, % at 3 µM; CHO-K1 hM1, agonist mode; 0% DMSO, 100% acetylcholine EC100;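 active = activation above the run's mean compound activation plus 3 SD, cut at about 16% in these data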;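 note: peak over basal fluorescence ratio within a 140 s kinetic read after compound addition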
nonsel antag count: nonselective antagonists in TAAR1 counter-screen cells, counter-screen for hTAAR1 antagonist project, cell-based, fluorescence, calcium | shares compounds with TAAR1 antagonist | 2,400 tested, 77% active | inhibition, % at 3 µM | counterscreen cell line, antagonist mode; in the data active = inhibition above about 22%;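 note: CHO-Ga16 host cells stimulated with ATP at an EC80 level; 0% = agonist EC80 plus vehicle and 100% = vehicle without agonist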
TAAR1 ant conf: human TAAR1 antagonists, retest of hits, confirmation, cell-based, fluorescence. AID 651785, 2012. shares compounds with TAAR1 antagonist. 2,400 tested, 40% active. inhibition, % at 3 µM. TAAR1-expressing cells, fluorescence antagonist read-out; in the data active = inhibition above about 49%;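 note: CHO-Ga16 host cells challenged with agonist PEA near its EC80; 0% = agonist at EC80 plus vehicle and 100% = vehicle with no agonist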
Ga16 ag counter: calcium activation in Ga16-expressing cells, counter-screen for TAAR1 antagonist project, cell-based, fluorescence; shares compounds with TAAR1 antagonist; agonist counterscreen; activation, % at 3 µM; 2,400 tested, 18% active; in the data active = activation above about 12%;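 note: 0% = vehicle wells and 100% = saturating stimulus response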
TAAR1 ag counter: TAAR1 activation by candidate antagonists – cell-based, fluorescence, counter-screen for TAAR1 antagonist project | shares compounds with TAAR1 antagonist | activation, % at 3 µM | 2,400 tested, 2% active | hTAAR1 cell line, agonist mode | AID 651955, 2012; in the data active = activation above about 37%;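 note: CHO cells stably expressing TAAR1 with calcium dye readout; 0% = DMSO vehicle and 100% = full agonist response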
Numbers without * were called inactive; . = not tested or not shown.

SMILES | CHRM1 antagonist | M1 PAM | m5-HT2A agonist | TAAR1 antagonist | TAAR1 ag | M1 ag | nonsel antag count | TAAR1 ant conf | Ga16 ag counter | TAAR1 ag counter
CC(C)NC(=S)Nc1c(N)[nH]c(=O)[nH]c1=O | -11 | 9 | -2 | 3 | 0 | -2 | . | . | . | .
CCC(CC)N1CCN(S(=O)(=O)c2ccc(OC)cc2)CC1 | -38 | 25 | 10 | 17 | 4 | -5 | . | . | . | .
CC1CCN(CCCNC(=O)c2coc3nc4ccccc4nc23)CC1 | -3 | 5 | -3 | 5 | 11 | -3 | . | . | . | .
CCN(Cc1ccccc1)c1ccc(/C=N/NC(=S)NC(C)C)cc1 | 0 | 0 | -7 | 50* | 2 | -7 | 3 | 11 | 3 | 9
COC(=O)[C@@]1(C)[C@H]2C(=O)N(C)C(=O)[C@H]2[C@H]2CN=C(SCC(=O)c3ccccc3)N21 | -3 | 8 | 0 | 0 | 1 | 0 | . | . | . | .
Cc1ccc(CNC(=O)CC2(CC3=NS(=O)(=O)c4ccccc4N3)CCCC2)cc1 | 17 | -8 | 1 | 66* | 12 | 1 | 32* | 51* | 11 | 19
Cc1cccc(/C=C2\Sc3ccc(C(=O)N4CCC(C(N)=O)CC4)cc3N(C)C2=O)c1 | 6 | 2 | -10 | 60* | 7 | -1 | 18 | 26 | 6 | 6
CC(C)c1c(C(=O)N/N=C/c2c[nH]c3ccccc23)nnn1-c1nonc1N | 14 | -9 | -5 | 75* | 33 | 2 | 40* | 62* | 18* | 18
O=C(c1cccc(C(=O)N2CCN(c3ccccc3F)CC2)c1)N1CCN(c2ccccc2F)CC1 | 11 | -1 | 1 | 68* | 11 | -2 | 27* | 36 | 9 | 5
CCCN1C(=O)c2cc(C(=O)Nc3ccccc3OC)ccc2C1Nc1ccccc1OC (configuration not stated) | -12 | 8 | 2 | 60* | 8 | -2 | 29* | 43 | 5 | 4
Cc1cccc(C)c1OCC(=O)Nc1cccc(-c2nnc(-c3ccccc3)o2)c1 | 7 | 0 | 12 | -3 | 12 | -3 | . | . | . | .
CC(C)Oc1nc(-c2ccc(Cl)cc2)nc2ccccc12 | -5 | 6 | -3 | -41 | 3 | -2 | . | . | . | .
O=C(Nc1ccc2nc(SCc3ccc(Cl)cc3)sc2c1)c1ccccc1C(=O)N1CCOCC1 | 29* | -9 | -2 | 76* | 20 | -2 | 34* | 54* | 11 | 12
COc1ccccc1OC(=O)Cc1cccc2ccccc12 | -13 | 9 | -1 | . | . | 1 | . | . | . | .
COc1ccccc1N(Cc1ccccc1)S(=O)(=O)c1cccc(C(=O)Nc2ccccn2)c1 | 15 | -5 | 1 | 75* | 0 | -2 | 17 | 39 | 5 | 9
[O-]/C(=C(\C(=S)Nc1cccc2ccccc12)[n+]1ccccc1)c1ccc(Cl)s1 | -1 | 5 | -2 | 8 | 7 | -8 | . | . | . | .
CCOC(=O)C1=NN(C(=O)COc2ccccc2)C(O)(c2ccc(Cl)cc2)C1 (configuration not stated) | 3 | -1 | -4 | 3 | 4 | -3 | . | . | . | .
CCC(C)n1c(NC(=O)c2ccccc2)c(C#N)c2nc3ccccc3nc21 (configuration not stated) | -22 | 4 | 2 | 54* | 14 | -1 | 28* | 21 | 5 | 0
N#CCn1c(CN2CCCC2)nc2ccccc2c1=O | -5 | 7 | -7 | 10 | -2 | -3 | . | . | . | .
O=C(NCC1COc2ccccc2O1)C1CCN(S(=O)(=O)c2ccc(Cl)cc2)CC1 (configuration not stated) | 5 | -8 | 0 | 51* | 14 | -1 | 24* | 42 | 12* | 12
CC(=O)Nc1ccc(OC(=O)N2CCCC2)cc1 | -19 | 6 | -3 | 3 | 1 | -2 | . | . | . | .
COc1ccc(CCNc2oc(COc3ccccc3Cl)nc2C#N)cc1OC | 15 | -10 | -1 | 64* | 6 | -2 | 39* | 55* | 8 | 3
Cc1ccc(O)c(C2=Nc3ccccc3N=C(c3cccc([N+](=O)[O-])c3)C2)c1 | -1 | 3 | -3 | -13 | 2 | -7 | . | . | . | .
CC(C)Cn1c(N)c(C(=O)CSc2ccccc2)c(=O)n(C)c1=O | 16 | -13 | 3 | 66* | 21 | 1 | 49* | 65* | 16* | 14
O=C(Nc1cccc(S(=O)(=O)N2CCCCCC2)c1)c1cc(=O)c2ccccc2o1 | 17 | -11 | -3 | 79* | 13 | -3 | 42* | 57* | 15* | 13
CCO[C@@H]1OC(C(=O)N2CCN(Cc3ccc4c(c3)OCO4)CC2)=C[C@H](C2CCCCC2)[C@H]1CCCO | 10 | -6 | -4 | 67* | 15 | -5 | 29* | 45 | 9 | 7
COCCNC(=O)CN1C(=O)/C(=C/c2ccccc2)Oc2ccc(C(C)(C)C)cc21 | -14 | 11 | -5 | 3 | -3 | -2 | . | . | . | .
CCOC(=O)CCCSc1nnc(CCCCCN2C(=O)c3cccc4cccc(c34)C2=O)o1 | 1 | 2 | 4 | 58* | 6 | -13 | 37* | 48 | 8 | 4
N#CCc1ccc(NC(=O)c2ccc(S(=O)(=O)N3CCCC3)cc2)cc1 | 4 | -5 | 1 | 57* | 23 | -5 | 30* | 54* | 15* | 17
CCOC(=O)NC1(C(F)(F)F)NC(=O)N(c2ccc(F)cc2)C1=O (configuration not stated) | -5 | 5 | 3 | 5 | 0 | -2 | . | . | . | .

From PubChem BioAssay
